Measurements from ChEMBL document CHEMBL1154317, “Discovery of a potent, metabolically stabilized resorcylic lactone as an anti-inflammatory lead” (Bioorg Med Chem Lett, 2009).
Calls of active or inactive are those of the source. The rule behind the calls is not given here.

Columns and labels:
[1] = Antiinflammatory activity in human B164 cells assessed as inhibition of LPS-induced Actin production by PLAP reporter assay; assay type: functional, cell-based
Summary of the method: (§1)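 Stably transfected PLAP reporter lines (TNFα-promoter/5'-UTR-PLAP in THP-1-33; β-actin-promoter-PLAP in B164), kept in RPMI1640 with 10% heat-inactivated endotoxin-free FBS and G418 1 mg/mL. Seeded at 1.0×10^4 cells/well, preincubated with compound 30 min, then stimulated with LPS 100 ng/ml (E. coli 0127:B08 or 011:B4). After 24-48 h, supernatant alkaline phosphatase activity read; IC50 reported.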

[2] = system: THP-1; test: Antiinflammatory activity in human THP1 cells assessed as inhibition of LPS-induced TNFalpha production by PLAP reporter assay; assay type: functional, cell-based; summary of the method: as §1
[3] = system: U-937; test: Antiinflammatory activity in human U937 cells assessed as inhibition of LPS-induced Actin production by ELISA; assay type: functional, cell-based
[4] = system: U-937; test: Antiinflammatory activity in human U937 cells assessed as inhibition of LPS-induced TNFalpha production by ELISA; assay type: functional, cell-based
[5] = Metabolic stability in mouse plasma after 2 hrs; assay type: ADME, cell-free; conditions: read-out: Stability
Summary of the method: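 Compound at 50 μg/ml or 50 μM in freshly prepared heparinized mouse blood, incubated at 37 °C for 0, 30 and 120 min. Each sample extracted with MeOH containing 0.2% perchloric acid. Analyzed by reverse-phase HPLC, 30% acetonitrile in KH2PO4 buffer pH 3.5. Parent peak area at each time expressed as % of the 0 min area.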

[6] = Volume of distribution at steady state in BALB/c mouse at 3 mg/kg, iv; assay type: ADME, organism-based; design: dose 3 mg/kg, route intravenous; conditions: in vivo, read-out: Vdss
Summary of the method: (§2)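 Single intravenous dose given to BALB/c mice. Parent drug levels were measured in plasma over time after dosing. CL, VDss, t1/2 and AUC were derived from these plasma levels. AUC is reported normalised to dose, […].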

[7] = Clearance in BALB/c mouse at 3 mg/kg, iv; assay type: ADME, organism-based; design: dose 3 mg/kg, route intravenous; conditions: in vivo; summary of the method: as §2
[8] = Half life in BALB/c mouse at 3 mg/kg, iv; assay type: ADME, organism-based; design: route intravenous, dose 3 mg/kg; conditions: in vivo; summary of the method: as §2
[9] = organism: Mus musculus; test: Antiinflammatory activity in mouse assessed as inhibition of LPS-induced IL6 production; assay type: functional, organism-based
Summary of the method: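 Mice given compound together with LPS by tail-vein injection in 10% cyclodextrin. Blood collected 3 h later and plasma IL-6 measured by ELISA. Mean with SEM, n = 6-8. Compared against the LPS-treated control group by Dunnett's post hoc test, P<0.05.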

[10] = system: Mus musculus; test: Normalised AUC in BALB/c mouse at 3 mg/kg, iv; assay type: ADME, organism-based; design: dose 3 mg/kg, route intravenous; conditions: in vivo; summary of the method: as §2

IC50 [1] [µM]	IC50 [2] [µM]	SMILES	further results
> 10	> 10	COc1cc(O)c2c(c1)/C=C/C[C@H](O)[C@H](O)/C=C\[C@@H](Cc1ccccc1)[C@H](C)OC2=O	–
–	–	CC[C@@H]1/C=C\[C@@H](O)[C@@H](O)C/C=C/c2cc(OC)cc(O)c2C(=O)O[C@H]1C	inhibition [3]: inactive; inhibition [4]: inactive
> 10	1.14	COc1cc(O)c2c(c1)/C=C/C[C@H](O)[C@H](O)/C=C\[C@H](C)[C@H](C)OC2=O	–
4.41	3.69	COc1cc(O)c2c(c1)/C=C/C[C@H](O)[C@H](O)C(=O)/C=C\C[C@H](c1ccccc1)OC2=O	–
7.6	0.239	COc1cc(O)c2c(c1)/C=C/C[C@H](O)[C@H](O)C(=O)/C=C\[C@H](OC)[C@H](C)OC2=O	remaining at 2 h [5]: 25%
> 10	0.259	COc1cc(O)c2c(c1)/C=C/C[C@H](O)[C@H](O)/C=C\[C@@H](C)CNC2=O	–
> 10	0.136	COc1cc(O)c2c(c1)/C=C/C[C@H](O)[C@H](O)C(=O)/C=C\[C@@H](C)[C@H](C)OC2=O	remaining at 2 h [5]: > 80%; Vd [6]: 1.69 L/kg; clearance [7]: 91.8 mL/min/kg; half-life [8]: 3.44 h; inhibition [9]: Active; AUC/dose [10]: 181 ng·h/mL/(mg/kg)
> 10	0.2	COc1cc(O)c2c(c1)/C=C/C[C@H](O)[C@H](O)/C=C(\F)[C@@H](C)[C@H](C)NC2=O	–
> 10	0.203	COc1cc(O)c2c(c1)/C=C/C[C@H](O)[C@H](O)/C=C\[C@@H](C)COC2=O	–
> 10	> 10	COc1cc(O)c2c(c1)/C=C/C[C@H](O)[C@H](O)C(=O)C1CC1OC2=O (stereo not given in full)	–
2.8	0.069	COc1cc(O)c2c(c1)/C=C/C[C@H](O)[C@H](O)C(=O)/C=C\CCOC2=O	–
> 10	> 10	COc1cc(O)c2c(c1)/C=C/C[C@H](O)[C@H](O)/C=C\C(C)(C)COC2=O	–
> 10	9	COc1cc(O)c2c(c1)/C=C/C[C@H](O)[C@H](O)/C=C\[C@@H](CC(F)(F)F)[C@H](C)OC2=O	–
> 10	> 10	COc1cc(O)c2c(c1)/C=C/C[C@H](O)[C@H](O)/C=C\[C@H](C)[C@@H](C)OC2=O	–
> 30	4	COc1cc(O)c2c(c1)/C=C/C[C@H](O)[C@H](O)C(=O)/C=C\[C@H]1CCC[C@H]1OC2=O	remaining at 2 h [5]: 34%
> 10	0.888	COc1ccc(CO[C@@H]2/C=C\C(=O)[C@@H](O)[C@@H](O)C/C=C/c3cc(OC)cc(O)c3C(=O)O[C@H]2C)cc1	–
3	0.667	COc1cc(O)c2c(c1)/C=C/C[C@H](O)[C@H](O)C(=O)/C=C\[C@@H]1CCC[C@@H]1OC2=O	remaining at 2 h [5]: 77%
2.44	0.059	CC[C@H]1C/C=C\C(=O)[C@@H](O)[C@@H](O)C/C=C/c2cc(OC)cc(O)c2C(=O)O1	–
8.47	5.21	CC[C@@H]1C/C=C\C(=O)[C@@H](O)[C@@H](O)C/C=C/c2cc(OC)cc(O)c2C(=O)O1	–

SMILES	IC50 [1] [µM]	IC50 [2] [µM]	further results
COc1cc(O)c2c(c1)/C=C/C[C@@H](O)[C@@H](O)C(=O)/C=C\C[C@@H](C)OC2=O	4.98	2.62	–
COc1cc(O)c2c(c1)/C=C/C[C@H](O)[C@H](O)C(=O)/C=C\C[C@@H](C)OC2=O	7.07	1.05	–
COc1cc(O)c2c(c1)/C=C/C[C@H](O)[C@H](O)C(=O)/C=C\C[C@H](C(F)(F)F)OC2=O	1.33	0.031	–
COc1cc(O)c2c(c1)/C=C/C[C@H](O)[C@H](O)C(=O)/C=C\C[C@H](C)OC2=O	2.37	0.011	remaining at 2 h [5]: 2%; Vd [6]: 3.3 L/kg; clearance [7]: 710 mL/min/kg; half-life [8]: 0.05 h; AUC/dose [10]: 23.8 ng·h/mL/(mg/kg)
